Measurements from ChEMBL document CHEMBL3526095, “Characterization of the in vitro and in vivo metabolism and disposition and cytochrome P450 inhibition/induction profile of saxagliptin in human” (Drug Metab Dispos, 2012).

B1: Cytochrome P450 3A5 (Homo sapiens) (protein)
chain: MDLIPNLAVETWLLLAVSLVLLYLYGTRTHGLFKRLGIPGPTPLPLLGNVLSYRQGLWKFDTECYKKYGKMWGTYEGQLPVLAITDPDVIRTVLVKECYSVFTNRRSLGPVGFMKSAISLAEDEEWKRIRSLLSPTFTSGKLKEMFPIIAQYGDVLVRNLRREAEKGKPVTLKDIFGAYSMDVITGTSFGVNIDSLNNPQDPFVESTKKFLKFGFLDPLFLSIILFPFLTPVFEALNVSLFPKDTINFLSKSVNRMKKSRLNDKQKHRLDFLQLMIDSQNSKETESHKALSDLELAAQSIIFIFAGYETTSSVLSFTLYELATHPDVQQKLQKEIDAVLPNKAPPTYDAVVQMEYLDMVVNETLRLFPVAIRLERTCKKDVEINGVFIPKGSMVVIPTYALHHDPKYWTEPEEFRPERFSKKKDSIDPYIYTPFGTGPRNCIGMRFALMNMKLALIRVLQNFSFKPCKETQIPLKLDTQGLLQPEKPIVLKVDSRDGTLSGE

What was measured:
[1] = Drug metabolism in human assessed as drug excretion in urine at 50 mg, po after 24 to 48 hrs by liquid scintillation counting; format: ADME, organism-based; details: in vivo
Method in brief: (§1)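 Healthy males received a single 50-mg oral [14C]saxagliptin solution (91.5 µCi) after a 10-h fast. Urine collected 0–12 h, 12–24 h, then at 24-h intervals to 168 h; feces collected at 24-h intervals. Radioactivity counted by LSC: urine directly, feces as ~20% w/w homogenate combusted before counting. Result expressed as % of actual dose, based on syringe weights.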

[2] = Drug metabolism in human assessed as drug excretion in feces at 50 mg, po after 48 to 72 hrs by liquid scintillation counting; format: ADME, organism-based; details: in vivo; method in brief: as §1
Liver microsome [3] = assay: Drug metabolism in human liver microsomes assessed as formation of 5-hydroxy saxagliptin at 1 uM after 30 mins by LC-MS/MS analysis in presence of ketoconazole and troleandomycin
Liver microsome [4] = assay: Drug metabolism in human liver microsomes assessed as formation of mono-hydroxylated metabolite at 10 uM after 1 hr by LC-MS/MS analysis in presence of NADPH; format: ADME
Method in brief: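 Pooled HLM at 1 mg/ml protein, incubated with 10 µM [14C]saxagliptin and 1 mM NADPH in 100 mM phosphate buffer pH 7.4 at 37°C for 60 min. Quenched with ice-cold acetonitrile; supernatant analysed by LC-MS/MS and off-line radioanalysis.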

[5] = Drug metabolism in human assessed as total drug excretion in feces at 50 mg, po up to 144 hrs by liquid scintillation counting; format: ADME, organism-based; details: in vivo; method in brief: as §1
[6] = Drug metabolism in human assessed as drug excretion in feces at 50 mg, po after 96 to 144 hrs by liquid scintillation counting; format: ADME, organism-based; details: in vivo; method in brief: as §1
[7] = Drug metabolism in human assessed as drug excretion in urine at 50 mg, po up to 12 hrs by liquid scintillation counting; format: ADME, organism-based; details: in vivo; method in brief: as §1
[8] = Drug metabolism in human assessed as drug excretion in feces at 50 mg, po after 72 to 96 hrs by liquid scintillation counting; format: ADME, organism-based; details: in vivo; method in brief: as §1
Liver microsome [9] = assay: Drug metabolism in human liver microsomes assessed as formation of 5-hydroxy saxagliptin at 10 uM after 1 hr by LC-MS/MS analysis in absence of NADPH; format: ADME
[10] = Drug metabolism in human assessed as drug excretion in urine at 50 mg, po after 12 to 24 hrs by liquid scintillation counting; format: ADME, organism-based; details: in vivo; method in brief: as §1
[11] = Drug metabolism in human assessed as drug excretion in feces at 50 mg, po up to 24 hrs by liquid scintillation counting; format: ADME, organism-based; details: in vivo; method in brief: as §1
Liver microsome [12] = assay: Drug metabolism in human liver microsomes assessed as formation of 5-hydroxy saxagliptin at 10 uM after 30 mins by LC-MS/MS analysis in presence of 1-aminobenzotriazole
[13] = Drug metabolism in human assessed as drug excretion in urine at 50 mg, po after 48 to 168 hrs by liquid scintillation counting; format: ADME, organism-based; details: in vivo; method in brief: as §1
[14] = Drug metabolism in human assessed as drug excretion in feces at 50 mg, po after 24 to 48 hrs by liquid scintillation counting; format: ADME, organism-based; details: in vivo; method in brief: as §1
[15] = Drug metabolism in human assessed as total drug excretion in urine at 50 mg, po up to 168 hrs by liquid scintillation counting; format: ADME, organism-based; details: in vivo; method in brief: as §1
[16] = substrate: N#C[C@@H]1C[C@@H]2C[C@@H]2N1C(=O)[C@@H](N)C12CC3CC(CC(O)(C3)C1)C2; assay: Drug metabolism in assessed as human CYP3A5-mediated formation of 5-hydroxy saxagliptin Michaelis-Menten kinetic analysis; format: ADME
Method in brief: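 M2 formation kinetics measured in triplicate at twelve saxagliptin concentrations from 1 to 800 µM. Enzyme source was pooled HLM (0.25 mg/ml, 30 min, 37°C) or expressed CYP3A4 or CYP3A5 (10 pmol/ml, 10 min). Incubations contained 1 mM NADPH and 2 mM MgCl2 in phosphate buffer pH 7.4.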

Molecule | Drug excretion [1] | Drug excretion [2] | Drug metabolism (Liver microsome [3]) | Drug metabolism (Liver microsome [4]) | Drug excretion [5] | Drug excretion [6] | Drug excretion [7] | Drug excretion [8] | Drug metabolism (Liver microsome [9]) | Drug excretion [10] | Drug excretion [11] | Drug metabolism (Liver microsome [12]) | Drug excretion [13] | Drug excretion [14] | Drug excretion [15] | Km [16] | Vmax [16]
N#C[C@@H]1C[C@@H]2C[C@@H]2N1[14C](=O)[14C@@H](N)C12CC3CC(CC(O)(C3)C1)C2 | 1.9% | 2.86% | metabolite_not_detected | metabolite_detected | 22.05% | 2.39% | 68.15% | 1.13% | metabolite_not_detected | 3.26% | 7.22% | metabolite_not_detected | 1.6% | 8.46% | 74.89% | – | –
B1 | – | – | – | – | – | – | – | – | – | – | – | – | – | – | – | 252 µM | 2.4e-05 µmol/min
